An excerpt weighted towards active compounds, which were near 1.8% of everything screened.
TCR CD3 inh: blocks the human TCR-CD3 interaction | inhibition, % at 9.4 µM | actives 0.37% (n = 360,000) | TAMRA-labeled TCR probe fluorescence, biochemical; in the data active = inhibition above about 19%;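 also: recombinant mutant TCR 2C K166C tagged with TAMRA read by polarization; 0% = receptor in buffer alone and 100% = receptor with positive control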
PME-1 primary: blocks human protein phosphatase methylesterase 1; recombinant PME-1, FP-Rh probe fluorescence polarization; inhibition, % at 5.9 µM; actives 0.53% (n = 320,000);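 active = inhibition above the campaign mean of all compounds plus 3 SD, cut at about 26% in these data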;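 also: competitive labeling of PME-1 active site by serine hydrolase directed probe; 0% = PME-1 with DMSO and 100% = wells lacking PME-1 enzyme; inhibitors block probe labeling so polarization falls and inhibition rises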
Target sequence (Q9Y570 whole entry, looked up): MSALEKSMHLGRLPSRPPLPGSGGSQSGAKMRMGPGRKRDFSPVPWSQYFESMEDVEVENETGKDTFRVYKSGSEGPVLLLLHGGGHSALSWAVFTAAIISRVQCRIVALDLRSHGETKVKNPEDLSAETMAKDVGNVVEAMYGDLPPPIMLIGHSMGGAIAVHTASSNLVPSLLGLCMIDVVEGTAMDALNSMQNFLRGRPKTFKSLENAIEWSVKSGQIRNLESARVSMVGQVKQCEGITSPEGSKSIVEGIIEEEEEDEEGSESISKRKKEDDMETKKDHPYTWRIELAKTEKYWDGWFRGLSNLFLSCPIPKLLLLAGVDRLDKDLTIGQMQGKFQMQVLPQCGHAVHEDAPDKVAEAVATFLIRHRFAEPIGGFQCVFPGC
HTRA1 inh: blocks human HTRA1 serine peptidase. AID 504803. recombinant HTRA1, FP-rhodamine activity-based probe, fluorescence polarization. Q92743. actives 0.5% (n = 340,000). inhibition, % at 5.96 µM; in the data active = inhibition above about 36%;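 also: 0% = enzyme with DMSO and 100% = wells lacking enzyme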
SIAE inh: inhibitors of human sialic acid acetylesterase SIAE. Q9HAT2. SIAE FP-Rh probe binding, fluorescence polarization. inhibition, % at 9.66 µM. actives 0.69% (n = 370,000). AID 1053197;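 active = inhibition above a cutoff: mean of compounds within the control limits plus 3 SD of those, cut at about 17% in these data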;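 also: 0% = plate median of compound wells and 100% = probe without SIAE protein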
Fam108B counter: blocks mouse Fam108B hydrolase in RBBP9 counter-screen | recombinant Fam108B, FP-Rh probe fluorescence polarization | inhibition, % at 9.51 µM | actives 0.33% (n = 300,000) | AID 1947;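 active = inhibition above the screen mean inhibition plus 3 SD, computed separately per campaign, cut at about 18% in these data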;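 also: inhibitors lower polarization as less probe binds the enzyme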
ABHD4 inh: inhibitors of mouse ABHD4; purified mABHD4, FP-Rh probe fluorescence polarization; inhibition, % at 8.92 µM; actives 0.54% (n = 370,000); AID 720543;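 active = inhibition exceeding the mean over every tested compound plus 3 SD, cut at about 30% in these data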;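 also: 0% = plate median of compound wells and 100% = S159A mutant with DMSO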
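Test system: mouse ABHD4 enzyme, wild type. Reagent: FP-Rh fluorescent activity-based probe, added after compound pre-incubation. Timing: pre-incubation 45 min, probe exposure 60 min, at 25 °C. Technique: FP readout, ex 525 nm / em 598 nm. Benchmarks: high control S159A mutant with DMSO, low control median of compound wells.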
HTRA1 inh conf: confirmation of human HTRA1 inhibitors. shares compounds with HTRA1 inh. recombinant HTRA1, FP-rhodamine activity-based probe, fluorescence polarization. inhibition, % at 5.96 µM. actives 66% (n = 1,600). AID 540248;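 active = mean inhibition over three repeats above a set limit taken from the earlier primary screen, cut at about 37% in these data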;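 also: 0% = HTRA1 with DMSO and 100% = wells lacking HTRA1; inhibitors block probe binding so polarization drops and inhibition rises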
* = called active by the depositor; nt = not tested or not shown.

SMILES	TCR CD3 inh	PME-1 primary	HTRA1 inh	SIAE inh	Fam108B counter	ABHD4 inh	HTRA1 inh conf
COCC#Cc1ccc(CC[C@H]2O[C@H]3CC[C@@H](CO)O[C@H]3C[C@H]2n2cc(C3CC3)nn2)cc1	nt	nt	nt	-3	nt	-6	nt
N#Cc1c(N)n(CCOC(=O)c2cccc(Br)c2)c2nc3ccccc3nc12	7	7	-17	-5	3	-4	nt
COC(=O)c1sc(NC(=O)COc2ccc(OC)cc2)nc1C	3	-9	3	-11	2	6	nt
O=C(C[C@H]1CC[C@H]2[C@@H](COC[C@@H](O)CN2S(=O)(=O)c2ccccc2)O1)N[C@@H]1CCN(Cc2ccccc2)C1	-3	nt	nt	-2	nt	5	nt
COC(=O)C1CN(C2CCCC2)CCS(=O)(=O)N1Cc1ccc(OC)cc1 (configuration not stated)	nt	nt	nt	6	nt	-1	nt
CCCC1CCC2(CCCN2CCOC(=O)Nc2ccc(Br)cc2)CC1 (configuration not stated)	nt	nt	nt	0	nt	7	nt
Oc1ccc(CN2CCc3ccccc3C2)c2cccnc12	2	4	59*	5	0	5	65*
O=c1[nH]c(C2CCCN(S(=O)(=O)c3cccc(F)c3)C2)nc2c1nnn2Cc1ccccc1 (configuration not stated)	-4	24	-8	-4	0	-2	nt
O=C(O)c1ccc(Cl)c2c1C1C=CCC1C(c1ccccn1)N2 (configuration not stated)	nt	-7	nt	nt	7	nt	nt
Cc1cccc(NC(=O)COc2coc(CN3CCN(c4ccccc4)CC3)cc2=O)c1C	6	2	57*	-3	-1	2	10
COc1cccc(/C=N/n2c(N)c(S(=O)(=O)c3cccs3)c3nc4ccccc4nc32)c1OC	-7	-7	-5	-3	-10	-4	nt
CCN(CC)c1ccc(/C=N/NC(=O)Nc2ccccc2)cc1	2	12	6	9	6	15	nt
O=C(Nc1ccc([N+](=O)[O-])cc1Cl)c1cc(Cl)ccc1O	7	9	6	-1	5	6	nt
COc1ccc(C(NC(C)=O)c2nccc3cc(OC)c(OC)cc23)cc1OC (configuration not stated)	-7	nt	-8	6	nt	-12	nt
O=C(Cc1ccccc1)NCCn1ccc2ccccc21	-2	-1	1	-8	1	-15	nt
O=C1CC(Nc2ccc(N3CCOCC3)cc2)C(=O)N1c1cccc(C(F)(F)F)c1 (configuration not stated)	nt	4	61*	nt	0	nt	14
Cn1ncc(Cl)c1C(=O)N1CCC(Cc2ccccc2)CC1	-14	-2	-1	-6	0	-14	nt
COCCNc1ncnc2c1ncn2[C@H]1CN(Cc2ccco2)C[C@@H](CO)O1	5	nt	nt	6	nt	0	nt
Cc1ccc2nc(-c3ccccn3)[nH]c2c1	-6	-3	42*	1	-2	7	33
CCOc1ccc(-n2c(SCC(=O)Nc3ccc4cn[nH]c4c3)nnc2-c2ccncc2)cc1	nt	nt	nt	1	nt	3	nt
CCCOc1ccc(N)cc1N	5	13	56*	15	17	22	13
COc1ccc(OC)c(/C=N/NC(=O)CCc2ccc(O)c(O)c2)c1	5	-7	53*	-2	6	12	79*
CNc1nc(NCCOc2ccccc2Cl)c2sccc2n1	-6	nt	nt	-2	nt	7	nt
N#Cc1ccc(OC[C@@H](O)CN2CCC(C(O)(c3ccccc3)c3ccccc3)CC2)cc1F	nt	nt	nt	-4	nt	4	nt
COc1ccc(C(=O)Nc2ccc(Cl)c(S(=O)(=O)Nc3ccccc3OC)c2)cc1	3	-42	-59	-91	-24	-90	nt
SMILES	TCR CD3 inh	PME-1 primary	HTRA1 inh	SIAE inh	Fam108B counter	ABHD4 inh	HTRA1 inh conf
COc1c(-c2ccc(O)c(O)c2)oc2cc(O)cc(O)c2c1=O	16	-10	37*	2	-3	21	48*
COc1cc(C(C(=O)NC(C)(C)C)N(C(=O)CNC(=O)c2cccs2)c2ccc(C(C)C)cc2)cc(OC)c1OC (configuration not stated)	-7	nt	39*	5	nt	5	49*
CN(CCOC(=O)c1cc2ccccc2o1)C1CN(Cc2cn(Cc3cccc(F)c3)nn2)S(=O)(=O)C1 (configuration not stated)	nt	nt	nt	5	nt	-2	nt
O=C(N/N=C1/CCSC1)c1cc(Br)ccc1O	17	-10	45*	10	5	11	21
O=C(NC(=S)NNC(=O)c1cc2ccccc2cc1O)c1ccco1	7	3	45*	0	10	15	35
COc1cccc(N2C(=O)CC(Nc3ccc(N4CCOCC4)cc3)C2=O)c1 (configuration not stated)	nt	5	51*	nt	-5	nt	nt
Cc1ccc(N=Nc2ccc(O)c3ncccc23)cc1C	-1	9	39*	7	1	6	82*
CN(C)c1ccc(C=c2c3ccccc3n3c2c2ccccc2[n+]3C)cc1	31*	nt	87*	17*	nt	58*	90*
Cc1cccc(NC(=S)NC(=O)/C=C/c2ccco2)c1	2	-3	-7	5	-2	16	nt
C/C(N=Nc1nc2ccccc2s1)=N\Nc1ccccc1O	7	13	68*	10	8	28	74*
COc1ccc(C(NC(C)=O)c2cc(Cl)c3cccnc3c2O)cc1OC (configuration not stated)	-2	-3	42*	15	2	6	56*
Oc1c(Cl)cc(Cl)cc1/C=C/c1ccc2cccc(O)c2n1	-2	6	37*	1	6	7	48*
C=C(C)c1cccc(C(C)(C)NC(=O)Nc2ccc(C(C)=O)cc2)c1	0	-4	-21	-11	-3	-26	nt
CCC(=O)Nc1c(C#N)c2nc3ccccc3nc2n1-c1ccc(C)cc1	10	nt	-8	0	nt	-1	nt
COC(=O)[C@]12C[C@H](CC(=O)NCCCN3CCCC3=O)C(=O)N(Cc3ccc(Cl)cc3Cl)C1=C[C@H](COCc1ccccc1)O[C@@H]2C	nt	nt	nt	0	nt	-1	nt
NC(=O)c1ccc(N2CCN(S(=O)(=O)c3cccs3)CC2)c([N+](=O)[O-])c1	5	nt	-2	-1	nt	0	nt
COc1ccc2[nH]c(O)c(N=NC(=O)c3ccc(NS(=O)(=O)c4cccs4)cc3)c2c1	3	30*	45*	17	nt	29	34
COc1ccc(Cn2c(O)c(C=Nc3ccccc3C(=O)O)c3ccccc3c2=O)cc1	-3	0	-4	-6	12	9	nt
CC(N=Cc1cccc(O)c1O)c1ccccc1 (configuration not stated)	nt	18	66*	nt	12	nt	100*

Screening data (PubChem BioAssay)
